Experimental findings from ChEMBL document CHEMBL1144843, “Design and campaign synthesis of pyridine-based histone deacetylase inhibitors” (Bioorg Med Chem Lett, 2008) are described below.

What is called solubility is how much of the substance goes into solution per volume. Read a high solubility as a readily soluble substance. As a reminder, the IC50 is the concentration that inhibits the measured activity by half. The term half-life denotes the time needed for the level to fall by half in the phase considered. A lower half-life goes with fast loss. The logD is the decadic logarithm of the distribution of all forms, ionised or not, between an organic phase and buffer at a given pH. High values mean higher lipophilicity, low ones lower lipophilicity. Usually clearance stands for the rate of elimination divided by the concentration. High values mean a high capacity for elimination, low ones a low capacity for elimination. Usually bioavailability stands for dose-corrected exposure relative to a reference, in per cent. A high value points to good availability.

Series [1] can be described thus: Solubility at pH 7.4. In kind it is physicochemical. To be noted: buffer.
A further series deals with Histone deacetylase 1 (Homo sapiens, UniProt Q13547). Nature of the series: Inhibition of human HDAC1 expressed in Hi5 cells. Also noted: species or system BTI-TN-5B1-4. A digest of the protocol:
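C-terminally FLAG-tagged HDAC1 purified on anti-FLAG M2 agarose. Development 30 min at ambient temperature, fluorescence read at ex 360/em 465 nm. IC50 taken from dose–response curves.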

The test system of a further series is HCT-116. The experiment in a line: Antiproliferative activity against human HCT116 cells after 72 hrs. In kind it is functional, cell-based. The note with it: HCT-116, 72 h. A digest of the protocol:
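HCT116 cells seeded at 1 × 10³ cells/well and left to adhere overnight, then exposed to inhibitors for 72 h. MTS tetrazolium dye added and incubated a further 3 h, with absorbance read at 490 nm.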

In series [2] the target is Voltage-gated inwardly rectifying potassium channel KCNH2 (Homo sapiens, UniProt Q12809). The experiment in a line: Inhibition of human ERG channel.
Sequence of Voltage-gated inwardly rectifying potassium channel KCNH2 (Q12809 whole entry): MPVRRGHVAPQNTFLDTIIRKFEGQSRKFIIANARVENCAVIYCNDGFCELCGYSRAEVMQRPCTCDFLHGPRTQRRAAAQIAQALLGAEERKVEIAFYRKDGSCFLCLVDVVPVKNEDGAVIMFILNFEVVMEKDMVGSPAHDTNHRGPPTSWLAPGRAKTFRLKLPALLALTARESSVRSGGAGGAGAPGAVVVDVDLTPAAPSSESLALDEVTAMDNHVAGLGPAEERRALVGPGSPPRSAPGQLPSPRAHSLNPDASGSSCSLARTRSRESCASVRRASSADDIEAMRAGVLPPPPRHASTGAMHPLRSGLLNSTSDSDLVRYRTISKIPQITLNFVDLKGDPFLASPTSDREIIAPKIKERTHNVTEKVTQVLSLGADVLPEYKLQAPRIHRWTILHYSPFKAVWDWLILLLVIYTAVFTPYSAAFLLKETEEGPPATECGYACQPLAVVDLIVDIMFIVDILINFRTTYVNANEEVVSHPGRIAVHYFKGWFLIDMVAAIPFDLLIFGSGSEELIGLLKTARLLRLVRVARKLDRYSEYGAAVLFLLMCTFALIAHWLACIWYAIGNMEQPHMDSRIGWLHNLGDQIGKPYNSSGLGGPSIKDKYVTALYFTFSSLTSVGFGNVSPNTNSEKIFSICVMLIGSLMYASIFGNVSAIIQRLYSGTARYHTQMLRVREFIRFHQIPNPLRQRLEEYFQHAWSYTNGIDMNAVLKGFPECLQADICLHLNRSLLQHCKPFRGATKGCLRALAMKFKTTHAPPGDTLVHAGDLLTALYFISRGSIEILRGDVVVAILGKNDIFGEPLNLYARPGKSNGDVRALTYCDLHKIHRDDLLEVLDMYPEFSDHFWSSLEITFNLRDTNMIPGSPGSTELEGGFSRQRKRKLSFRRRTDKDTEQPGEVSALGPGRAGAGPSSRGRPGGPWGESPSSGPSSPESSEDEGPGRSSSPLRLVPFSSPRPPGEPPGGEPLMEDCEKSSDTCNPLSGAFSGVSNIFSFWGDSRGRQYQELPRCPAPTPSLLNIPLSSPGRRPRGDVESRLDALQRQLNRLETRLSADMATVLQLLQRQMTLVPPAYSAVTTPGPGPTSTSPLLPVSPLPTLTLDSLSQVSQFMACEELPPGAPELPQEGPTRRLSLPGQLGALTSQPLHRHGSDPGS
Series [3] is described as follows: Half life in rat at 55.6 umol/kg, po. The class given is ADME, organism-based. The note with it: in vivo.
Series [4] is described as follows: Lipophilicity, log D at pH 7.4. In kind it is physicochemical. The note with it: buffer.
Series [5] can be described thus: Half life in rat at 5 umol/kg, iv. The note with it: in vivo. The class given is ADME, organism-based.
Series [6] in a line: Volume of distribution at steady state in rat at 5 umol/kg, iv. In kind it is ADME, organism-based. The note with it: in vivo, read-out: Vdss.
Series [7] is described as follows: Clearance in rat at 5 umol/kg, iv. In kind it is ADME, organism-based. To be noted: in vivo.
Series [8] can be described thus: Half life in rat at 10 umol/kg, po. In kind it is ADME, organism-based. To be noted: in vivo.
The nature of series [9]: Half life in rat at 67.1 umol/kg, po. The note with it: in vivo. In kind it is ADME, organism-based.
Series [10] is described as follows: Half life in rat at 56.4 umol/kg, po. In kind it is ADME, organism-based. The note with it: in vivo.
Series [11] is described as follows: Half life in rat at 56.7 umol/kg, po. In kind it is ADME, organism-based. To be noted: in vivo.
The nature of series [12]: Half life in rat at 2.5 umol/kg, iv. The note with it: in vivo. The class given is ADME, organism-based.
Series [13] in a line: Clearance in rat at 2.5 umol/kg, iv. The class given is ADME, organism-based. To be noted: in vivo.
A short description of series [14]: Volume of distribution at steady state in rat at 2.5 umol/kg, iv. The class given is ADME, organism-based. The note with it: in vivo, read-out: Vdss.
A short description of series [15]: Half life in rat at 55 umol/kg, po. The note with it: in vivo. In kind it is ADME, organism-based.
Series [16] is described as follows: Half life in rat at 63.6 umol/kg, po. To be noted: in vivo. In kind it is ADME, organism-based.
Series [17] can be described thus: Bioavailability in Beagle dog at 3 umol/kg, po. In kind it is ADME, organism-based, Canis lupus familiaris. The note with it: in vivo.
A short description of series [18]: Half life in Beagle dog at 3 umol/kg, po. The class given is ADME, organism-based, Canis lupus familiaris. The note with it: in vivo.
Series [19] can be described thus: Volume of distribution at steady state in Beagle dog at 0.8 umol/kg, iv. The class given is ADME, organism-based, Canis lupus familiaris. The note with it: in vivo, read-out: Vdss.
For series [20], the system named is Plasma. The experiment in a line: Fraction unbound to […]. In kind it is ADME, cell-free, Canis lupus familiaris.
Series [21] can be described thus: Half life in rat at 65.2 umol/kg, po. In kind it is ADME, organism-based. To be noted: in vivo.
Series [22] has as its system Plasma. Nature of the series: Fraction unbound to rat plasma protein in rat. In kind it is ADME, cell-free.
Series [23] can be described thus: Half life in mouse at 65.2 umol/kg, po. To be noted: in vivo. In kind it is ADME, organism-based.
A short description of series [24]: Clearance in Beagle dog at 0.8 umol/kg, iv. In kind it is ADME, organism-based, Canis lupus familiaris. To be noted: in vivo.
For series [25], the system named is Plasma. Nature of the series: Fraction unbound to rat plasma protein in mouse. The class given is ADME, cell-free.
Series [26] is described as follows: Half life in Beagle dog at 0.8 umol/kg, iv. In kind it is ADME, organism-based, Canis lupus familiaris. To be noted: in vivo.

In brackets after ≈: the same amount, converted by molar mass.

Sequence of Histone deacetylase 1 (Q13547 whole entry): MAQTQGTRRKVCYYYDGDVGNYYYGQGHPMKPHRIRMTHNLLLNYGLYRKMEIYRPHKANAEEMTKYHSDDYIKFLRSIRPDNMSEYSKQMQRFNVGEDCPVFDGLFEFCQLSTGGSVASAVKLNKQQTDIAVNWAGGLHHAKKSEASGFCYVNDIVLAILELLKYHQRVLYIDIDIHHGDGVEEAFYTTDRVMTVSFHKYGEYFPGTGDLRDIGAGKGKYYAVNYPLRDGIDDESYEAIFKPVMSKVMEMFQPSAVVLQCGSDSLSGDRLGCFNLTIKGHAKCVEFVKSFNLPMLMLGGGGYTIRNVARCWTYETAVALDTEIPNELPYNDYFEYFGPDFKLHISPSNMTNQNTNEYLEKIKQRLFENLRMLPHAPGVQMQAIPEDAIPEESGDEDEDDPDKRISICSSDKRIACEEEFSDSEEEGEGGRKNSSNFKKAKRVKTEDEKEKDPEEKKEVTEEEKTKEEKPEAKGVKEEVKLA

The molecule `CCN1CCN(Cc2cnc(-c3ccc(C(=O)Nc4ccccc4N)cc3)c(F)c2)CC1` returned a solubility in series [1] above 2420 µM. Moreover, the half-inhibitory concentration (IC50) was 38 nM on Histone deacetylase 1, 437 nM in the series on HCT-116 and above 31600 nM in [2].

With `CCN1CCN(Cc2cnc(-c3ccc(C(=O)Nc4ccccc4N)cc3)c(Cl)c2)CC1`, the half-life in [3] is 4.4 h. Further, the IC50 against Histone deacetylase 1 was 16.2 nM; in the series with HCT-116, 339 nM; in series [2], 8320 nM. In series [4], this molecule registered a logD of 1.81.

Consider `Nc1ccccc1NC(=O)c1ccc(-c2ncc(CN3CCC3)cc2F)cc1`, for which the half-life in series [5] is 3.6 h; in [8] it was 5.4 h. This molecule also registered a solubility in series [1] of 841 µM (≈ 317 µg/mL). Further, the half-maximal inhibitory concentration (IC50) against Histone deacetylase 1 was 50.1 nM; with HCT-116 it was 372 nM; in series [2] it was above 25100 nM. Further, the Vd in series [6] worked out at 6.3 L/kg. Moreover, the log distribution coefficient (logD) in series [4] stood at 1.69. The same molecule displayed a clearance in series [7] of 34 mL/min/kg.

For `Cc1cc(CN2CCC2)cnc1-c1ccc(C(=O)Nc2ccccc2N)cc1`, the half-life is 3 h in [5] and 5.5 h in series [9]. For the same molecule, the concentration in solution in series [1] (solubility) came to 2240 µM (≈ 834 µg/mL). Also, the IC50 at Histone deacetylase 1 was 21.4 nM; with HCT-116, 309 nM. Also, in series [6], the Vd came to 6.9 L/kg. The molecule further displayed a logD in series [4] of 1.18. This molecule showed a clearance in [7] of 30.2 mL/min/kg.

For the molecule `Cc1cc(CN2CCN(C(C)C)CC2)cnc1-c1ccc(C(=O)Nc2ccccc2N)cc1`, the solubility in [1] was above 2620 µM. The molecule further showed an IC50 in the series on HCT-116 of 240 nM. The molecule also returned a log distribution coefficient (logD) in series [4] of 1.44. In [10], this molecule showed a half-life of 3.4 h.

Molecule `CC(C)N1CCN(Cc2cnc(-c3ccc(C(=O)Nc4ccccc4N)cc3)c(F)c2)CC1` returned a solubility in series [1] above 2160 µM. Besides, the IC50 against Histone deacetylase 1 is 33.1 nM; in the series on HCT-116, 646 nM; in [2], above 31600 nM. In [4], this molecule returned a logD of 1.6.

In the case of `CCN1CCN(Cc2cnc(-c3ccc(C(=O)Nc4ccccc4N)cc3)c(C#N)c2)CC1`, the values for the half-life in series [11] and in [12] were 3.2 h and 1.1 h, respectively. Besides, in series [1], the solubility was above 1940 µM. Moreover, the IC50 against Histone deacetylase 1 was 9.77 nM; with HCT-116 it was 138 nM; in series [2], above 25100 nM. Moreover, the clearance in series [13] was determined as 47.5 mL/min/kg. In [4], this molecule displayed a pH-dependent lipophilicity (logD) of 1.14. Besides, the Vd in series [14] is 3.6 L/kg.

In turn, `CCN1CCN(Cc2cnc(-c3ccc(C(=O)Nc4ccccc4N)cc3)c(C)c2)CC1` yielded a solubility in series [1] above 2350 µM. The figures for the 50% inhibitory concentration (IC50) (against Histone deacetylase 1; in the series on HCT-116; in [2]) were 18.6 nM, 229 nM and above 25100 nM, respectively. For the same molecule, the logD in series [4] is 1.2.

In turn, `CC(C)N1CCN(Cc2cnc(-c3ccc(C(=O)Nc4ccccc4N)cc3)c(Cl)c2)CC1` yielded a solubility in series [1] above 1490 µM. Further, the IC50 is 13.2 nM on Histone deacetylase 1, 309 nM in the series with HCT-116 and 7080 nM in [2]. This molecule also displayed a logD in series [4] of 1.68.

Molecule `N#Cc1cccnc1-c1ccc(C(=O)Nc2ccccc2N)cc1` gave a solubility in series [1] of 35 µM (≈ 11 µg/mL). The values for the IC50 (against Histone deacetylase 1; with HCT-116; in [2]) were 12.3 nM, 288 nM and above 31600 nM, respectively. Also, the Vd in [6] turned out to be 1 L/kg. In series [4], this molecule came in with a logD of 1.58. Also, the clearance in [7] is 56.1 mL/min/kg.

Take `CC(C)N1CCN(Cc2cnc(-c3ccc(C(=O)Nc4ccccc4N)cc3)c(C#N)c2)CC1`: the half-life in series [12] was 2 h; in [15], 4.3 h. The same molecule displayed a solubility in series [1] of 1380 µM (≈ 630 µg/mL). The IC50 is 10.5 nM against Histone deacetylase 1, 141 nM in the series on HCT-116 and 19100 nM in series [2]. In addition, the clearance in [13] came to 44 mL/min/kg. This molecule displayed a logD in [4] of 1.28. In addition, in [14], the Vd turned out to be 5.1 L/kg.

Take `Nc1ccccc1NC(=O)c1ccc(-c2ncc(CN3CCC3)cc2Cl)cc1`: the solubility in series [1] amounted to 1340 µM (≈ 526 µg/mL). Also, the IC50 against Histone deacetylase 1 was 18.6 nM; in the series with HCT-116, 302 nM; in series [2], 22400 nM. In series [16], this molecule had a half-life of 5.2 h.

Molecule `N#Cc1cc(CN2CCC2)cnc1-c1ccc(C(=O)Nc2ccccc2N)cc1` returned a bioavailability in series [17] of 13%. For the same molecule, the half-life in [18] is 2.1 h; in series [5] it was 3.8 h; in [21], 5.5 h; in [23] it was 3 h; in [26], 1.9 h. Also, the Vd in series [19] came out at 2.32 L/kg; in [6], 5.4 L/kg. The fu with Plasma [20] is reported as 48%; in the series with Plasma [22], 53%; with Plasma [25], 54%. Further, in series [1], the concentration in solution (solubility) was 746 µM (≈ 286 µg/mL). Also, the IC50 on Histone deacetylase 1 was 9.77 nM; in the series with HCT-116, 138 nM; in series [2] it was above 25100 nM. The figures for the clearance in series [24] and in [7] were 30 mL/min/kg and 19.6 mL/min/kg, respectively. Moreover, the log distribution coefficient (logD) in [4] was determined as 1.22.
